Source: PubChem (several laboratories)
A selection: hits, their analogues and other compounds. The true share with any hit is near 2.2%.
Jurkat NFkB inh – lowers PMA/ionomycin-induced NF-kB signal in Jurkat cells; PMA/ionomycin-induced NF-kB luciferase reporter, luminescence; inhibition, % at 4 µM; hit rate 0.53% among 330,000; in the data active = inhibition above about 50%
697 NFkB inh – lowers PMA/ionomycin-induced NF-kB signal in 697 B cells. 697 B-cell NF-kB luciferase reporter, 16 h. inhibition, % at 4 µM. hit rate 0.33% among 330,000; in the data active = inhibition above about 35%
FGF22 binding – shifts melting point of recombinant human FGF22; hit rate 1.5% among 340,000; activity (Tm shift, normalised), % at 9.99 µM; Q9HCT0; recombinant FGF22 thermal shift, SYPRO orange fluorescence; percent of sucrose octasulfate shift, DMSO zero;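 active = mean Tm shift, scaled 0 neutral to 100 positive control, at about 1.3% or above, every replicate too, limit read from the data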
Target sequence (Q9HCT0 whole entry, looked up): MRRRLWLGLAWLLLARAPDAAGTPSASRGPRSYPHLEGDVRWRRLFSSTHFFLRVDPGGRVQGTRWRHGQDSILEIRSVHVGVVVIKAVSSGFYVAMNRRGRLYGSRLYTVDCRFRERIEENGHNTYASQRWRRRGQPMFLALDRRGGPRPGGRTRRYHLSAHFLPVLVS
NR2E3 ag-1 – activates human photoreceptor nuclear receptor NR2E3; Q9Y5X4; GST-NR2E3/biotin-RetCOR TR-FRET, 1536-well; inhibition of corepressor binding, % at 4.78 µM; hit rate 0.12% among 320,000;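 active = percent inhibition above the cutoff of mean plus 3 SD of all tested compounds, set per screening campaign, cut at about 20% in these data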;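 note: 0% = DMSO wells and 100% = biotin wells as full block of FRET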
Target sequence (Q9Y5X4 whole entry, looked up): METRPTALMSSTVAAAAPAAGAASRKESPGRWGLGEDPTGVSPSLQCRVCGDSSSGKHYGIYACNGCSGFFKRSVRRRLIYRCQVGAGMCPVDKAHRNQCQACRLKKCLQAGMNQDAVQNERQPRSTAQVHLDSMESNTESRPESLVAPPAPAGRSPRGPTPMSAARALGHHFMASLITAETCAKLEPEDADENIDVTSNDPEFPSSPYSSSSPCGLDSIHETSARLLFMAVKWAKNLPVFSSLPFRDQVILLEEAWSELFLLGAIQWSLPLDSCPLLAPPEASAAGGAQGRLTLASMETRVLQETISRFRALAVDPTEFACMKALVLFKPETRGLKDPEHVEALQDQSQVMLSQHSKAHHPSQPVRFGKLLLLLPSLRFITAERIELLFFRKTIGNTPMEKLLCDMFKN
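Material: NR2E3–RetCOR corepressor complex | Quantity: 1.35 nM GST-tagged NR2E3 final | Schedule: 5 h at 4 °C | Replication: Singlicate compound wells | Reagent: RetCOR corepressor, biotinylated, 7 nM | Controls: Biotin wells as high control, 0.6% DMSO wells as low control | Signal: TR-FRET, Eu(K)-anti-GST donor, streptavidin-D2 acceptor, ex 340, em 617/671 nm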
NR2E3 ag-2 – human photoreceptor-specific nuclear receptor agonism. inhibition of corepressor binding, % at 3.98 µM. hit rate 0.35% among 360,000. CHO-S Gal4-NCOR/VP16-NR2E3 two-hybrid, luciferase;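 active = inhibition above the mean of all tested compounds plus 3 SD, cut at about 70% in these data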;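 note: 0% = DMSO with NR2E3 transfected cells and 100% = cells lacking NR2E3 construct; higher means lower luciferase signal from less NR2E3 corepressor binding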
miR-122 sensor – blocks miR-122 activity in Huh7 sensor cells | Huh7 miR-122 Renilla luciferase sensor, 48 h; neutral wells = 0, positive control = 100 | hit rate 0.3% among 340,000 | activation (reporter increase), % at 12.5 µM;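 active = mean replicate activation score at least 90 and every replicate individually at or above 90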;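 note: higher luciferase means less miR-122 activity so hits act as miR-122 inhibitors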
Jurkat NFkB conf – inhibitors of the PMA/ionomycin-induced NF-kB reporter in Jurkat cells, retest; AID 435020; shares compounds with Jurkat NFkB inh; Jurkat NF-kB luciferase, 16 h; inhibition, % at 4 µM; hit rate 27% among 2,700;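 active = inhibition reaching about 45% at 4 µM in either replicate, limit read from the data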;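 note: plate controls were PMA/ionomycin stimulated DMSO wells for no effect and unstimulated DMSO wells for full effect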
Active calls of the source: *; [ ] = another dose, or the depositor's remark.

For COc1cccc(Nc2nc(N)nc(-c3oc4ccccc4c3C)n2)c1 the results were Jurkat NFkB inh 33, 697 NFkB inh -110, NR2E3 ag-1 0, NR2E3 ag-2 -157 and miR-122 sensor 18.
For O=C(Nc1cccnc1)c1ccc(COc2cc(Cl)ccc2Cl)o1 the results were Jurkat NFkB inh 57*, 697 NFkB inh -1, NR2E3 ag-1 2, NR2E3 ag-2 -106, miR-122 sensor -5 and Jurkat NFkB conf 8.
COCC(=O)N1CCCCN2[C@@H](CO)[C@H](c3ccc(C#Cc4cccnc4)cc3)[C@@H]2C1 was read as FGF22 binding 0 and miR-122 sensor 10[16.7 µM].
For O=C(CCN1C(=O)/C(=C/c2ccccc2Cl)SC1=S)NNC(=O)c1cccnc1 the results were Jurkat NFkB inh -3, 697 NFkB inh -6, FGF22 binding 0, NR2E3 ag-1 1 and NR2E3 ag-2 -6.
`O=C(NCCCn1ccnc1)c1cccc(S(=O)(=O)Nc2ccc(Br)cc2)c1` gave Jurkat NFkB inh -5, 697 NFkB inh -17, FGF22 binding 0, NR2E3 ag-1 0, NR2E3 ag-2 2 and miR-122 sensor 72.
O=C1C2C3C=CC(C3)C2C(=O)N1c1ccc(-c2nc3ccccc3o2)cc1 (stereo not given) was read as Jurkat NFkB inh -172, 697 NFkB inh -107, NR2E3 ag-1 -1, NR2E3 ag-2 -116, miR-122 sensor -5 and Jurkat NFkB conf -55.
`Cc1noc(C)c1NC(=O)N[C@@H]1CC[C@@H](CC(=O)Nc2ccc(-c3ccccc3)cc2)O[C@H]1CO` gave FGF22 binding 0 and miR-122 sensor 2[16.7 µM].
For COc1ccc(NC(=O)Nc2ccc3c(c2)[C@H]2C[C@H](CC(=O)NCc4ccccc4F)O[C@@H](CO)[C@H]2O3)cc1 the results were FGF22 binding 0 and miR-122 sensor 4[16.7 µM].
`O=C(NCCc1ccc(Cl)cc1)c1ccc2c(c1)OCCO2` gave Jurkat NFkB inh -169, 697 NFkB inh -223, NR2E3 ag-1 5, NR2E3 ag-2 -114, miR-122 sensor -4 and Jurkat NFkB conf -133.
For Cc1cccnc1NC(=S)NC(=O)c1cccs1 the results were Jurkat NFkB inh -181, 697 NFkB inh -183, FGF22 binding 0, NR2E3 ag-1 -4, NR2E3 ag-2 -135, miR-122 sensor 4 and Jurkat NFkB conf -98.
CCOc1ccc(-n2c(=S)sc3c(=O)[nH]c(SCC(=O)NC4CCCCC4)nc32)cc1 was read as FGF22 binding 43, NR2E3 ag-2 -35 and miR-122 sensor -3.
Screening [O-][n+]1onc2c1CCc1c-2nn(-c2ccccc2Cl)[n+]1[O-] returned Jurkat NFkB inh 59*, 697 NFkB inh -12, FGF22 binding 0, NR2E3 ag-1 3, NR2E3 ag-2 12 and Jurkat NFkB conf 12.
O=C(NC1CC1)C1CCN(C2CCN(C(=O)CSc3ccccc3)CC2)CC1 was read as Jurkat NFkB inh 4, 697 NFkB inh 19, FGF22 binding 0, NR2E3 ag-1 -1, NR2E3 ag-2 -4 and miR-122 sensor 2.
O=C(Nc1ccc(S(=O)(=O)N2CCOCC2)cc1)c1ccc(S(=O)(=O)N2CCOCC2)cc1 was read as Jurkat NFkB inh 0, 697 NFkB inh 2, FGF22 binding 0, NR2E3 ag-1 1 and NR2E3 ag-2 17.
`COc1ccc(C2=NOC(C(=O)NCc3cccs3)C2)cc1OC` (stereo not given) gave Jurkat NFkB inh 50*, 697 NFkB inh -99, NR2E3 ag-1 3 and Jurkat NFkB conf 44.
Screening CCc1ccc(NC(=O)c2cc(C(C)C)on2)cc1 returned Jurkat NFkB inh -215, 697 NFkB inh -155, NR2E3 ag-1 -1, NR2E3 ag-2 -145, miR-122 sensor 12 and Jurkat NFkB conf -128.
O=C(CCc1c[nH]c2ccccc12)OCc1cccc(C(F)(F)F)c1 was read as Jurkat NFkB inh 51*, 697 NFkB inh -19, FGF22 binding 0, NR2E3 ag-1 4, NR2E3 ag-2 -21, miR-122 sensor -11 and Jurkat NFkB conf 17.
CCN(CC)c1ccc(NC(=O)c2ccc(Br)o2)cc1 was read as Jurkat NFkB inh -153, 697 NFkB inh -91, NR2E3 ag-1 -5, NR2E3 ag-2 -169, miR-122 sensor -2 and Jurkat NFkB conf -63.
`O=C(N/N=C/c1c(O)ccc2ccccc12)c1ccc(CO)nc1` gave Jurkat NFkB inh 35, 697 NFkB inh -11, FGF22 binding 0, NR2E3 ag-1 -2 and NR2E3 ag-2 -27.
C[C@@H]1CN([C@@H](C)CO)S(=O)(=O)c2ccc(C#Cc3cccc(F)c3)cc2O[C@@H]1CN(C)C(=O)CN1CCOCC1 was read as FGF22 binding 0 and miR-122 sensor 3[16.7 µM].
`COc1cccc(C2C(C(=O)c3ccc(C)o3)=C(O)C(=O)N2c2cc(C)on2)c1` (stereo not given) gave Jurkat NFkB inh 4, 697 NFkB inh -19, FGF22 binding 0, NR2E3 ag-1 12 and NR2E3 ag-2 -42.
For C/C(=N\Nc1ccc(C(F)(F)F)cn1)c1ccc(S(=O)(=O)NCc2ccco2)cc1 the results were Jurkat NFkB inh 11, 697 NFkB inh -24, NR2E3 ag-1 4, NR2E3 ag-2 -1 and miR-122 sensor -12.
For CC(=O)c1c(C)[nH]c(C(=O)NC2CCSc3ccccc32)c1C (stereo not given) the results were Jurkat NFkB inh 8, 697 NFkB inh -9, FGF22 binding 0, NR2E3 ag-1 3, NR2E3 ag-2 24 and miR-122 sensor 19.
Screening COc1ccc2oc(C(=O)Nc3ccccn3)c(C)c2c1 returned Jurkat NFkB inh -234, 697 NFkB inh -214, FGF22 binding 0, NR2E3 ag-1 6, NR2E3 ag-2 -130, miR-122 sensor -3 and Jurkat NFkB conf -87.
C[C@@H]1CN([C@H](C)CO)C(=O)Cc2cc(NC(=O)C3CCCCC3)ccc2O[C@@H]1CN(C)Cc1ccncc1 was read as FGF22 binding 0 and miR-122 sensor -5[16.7 µM].
For COc1cccc(/C=N/Nc2ncnc(Cl)c2N)c1O the results were Jurkat NFkB inh 56*, 697 NFkB inh -85, FGF22 binding 0, NR2E3 ag-1 -3, NR2E3 ag-2 -29 and Jurkat NFkB conf 13.
For Fc1ccccc1OCCSc1nnnn1-c1ccccc1 the results were Jurkat NFkB inh -174, 697 NFkB inh -160, NR2E3 ag-1 3, NR2E3 ag-2 -146, miR-122 sensor -7 and Jurkat NFkB conf -139.
C=CCn1c(SCc2c(C)noc2C)nc2ccccc2c1=O was read as Jurkat NFkB inh 78*, 697 NFkB inh 16, NR2E3 ag-1 1, NR2E3 ag-2 -11, miR-122 sensor 73 and Jurkat NFkB conf 52*.
